From paper PMC6087491 (Bioorganic & medicinal chemistry, 2018)
Like-named read-outs stand apart in the source and are kept apart here.

Tests used:
[1] = system: CAR cell line; experiment: MTT antiproliferative assay against cisplatin-resistant oral squamous; format: cell-based, human
Outline: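 Cells are a CAL27-derived line selected through 10 cycles of 10–80 μM cisplatin and maintained in DMEM/10% FBS with penicillin, streptomycin, 2 mM L-glutamine and 80 μM cisplatin. They were seeded at 2×10^4 cells/well and exposed to 0–100 μM test compound (0.5% DMSO vehicle) for 48 or 72 h. MTT (500 μg/ml) was added for 4 h at 37 °C, formazan was dissolved in DMSO, and A570 was read. Viability is expressed as % of control.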

[2] = system: CAR xenograft; experiment: In vivo antitumor activity in CAR xenograft nude mouse model; design: species or system BALB/c nude mice
Outline: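 Male 4-week-old BALB/c nude mice; CAR cells (cisplatin-resistant CAL27, cultured with 80 μM cisplatin), 1×10^7/mouse in medium:Matrigel 1:1, injected s.c. into flank. At ~50 mm3 (day 22), randomised into four groups; test compound oral 25, 50 or 100 mg/kg once daily ×30 in 1,2-propanediol; controls vehicle only. Caliper tumor size ([…]); tumors excised, weighed day 31.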

[3] = Toxicity monitoring and blood biochemical analysis in CAR xenograft nude mice; format: in vivo, BALB/c nude mice
[4] = Preliminary pharmacokinetic study of compound 12 in rats; details: single oral 100 mg/kg, PO-1 and PO-2 formulations, 0.5-24 h
[5] = read-out: IC50 (concentration for 50% antiproliferative effect), CAR cells, 48 h
[6] = read-out: IC50 (concentration for 50% antiproliferative effect), CAR cells, 72 h

Row | Compound | IC50 [1, 5] | IC50 [1, 6] | other results
1 | (E)-5-(4-Hydroxystyryl)-1,3-phenylene bis(3-hydroxy-2-(hydroxymethyl)-2-methylpropanoate) [Compound 24] | 90.4 ± 3.65 µM | 76.9 ± 3.22 µM | 
2 | COc1cc(/C=C/c2ccc(OC(=O)C(C)(CO)CO)cc2)cc(OC)c1 [Compound 12, 4-(3,5-Dimethoxystyryl)phenyl-3-hydroxy-2-(hydroxymethyl)-2-methylpropanoate] |  |  | inhibitory effects on CAR tumor size and weight ([2]; 25, 50 and 100 mg/kg PO once daily for 30 days): dose- and time-dependent inhibitory effects; antitumor activity ([2]; lowest oral dose 25 mg/kg/day): Obvious antitumor activity; changes in body weight, food consumption and behavior vs untreated control ([3]; 25, 50 and 100 mg/kg PO QD×30): no obvious changes; blood analysis, 12-fed groups vs control group ([3]; total protein, albumin, creatinine, BUN, uric acid, glucose, 25-100 mg/kg QD×30): no significant difference; blood concentration of compound 12 [4]: not detected
3 | (E)-4-(3-Hydroxy-5-((3-hydroxy-2-(hydroxymethyl)-2-methylpropanoyl)oxy) styryl)phenyl 3-hydroxy-2-(hydroxymethyl)-2-methylpropanoate [Compound 25] | 105 ± 1.98 µM | 113 ± 2.77 µM | 
4 | (E)-4-(3-Acetoxy-5-((3-hydroxy-2-(hydroxymethyl)-2-methylpropanoyl)oxy) styryl)phenyl 3-hydroxy-2-(hydroxymethyl)-2-methylpropanoate [Compound 27] | 122 ± 2.69 µM | 119 ± 2.19 µM | 
5 | N.N.[Cl][Pt][Cl] [Cisplatin, reference compound] | > 100 µM | > 100 µM | 
6 | (E)-5-(4-((3-Hydroxy-2-(hydroxymethyl)-2-methylpropanoyl)oxy)styryl)-1,3-phenylene diacetate [Compound 22] | 103 ± 4.58 µM | 116 ± 3.96 µM | 
7 | (E)-4-(3-Acetoxy-5-methoxystyryl)phenyl 3-hydroxy-2-(hydroxymethyl)-2-methylpropanoate [Compound 18] | 169 ± 3.19 µM | 133 ± 2.45 µM | 
8 | 4-[(E)-2-(3,5-dimethoxyphenyl)ethenyl]phenol [Pterostilbene, reference compound] | 100 ± 4.78 µM | 98.3 ± 5.21 µM | 
9 | (E)-4-(3,5-Dihydroxystyryl)phenyl 3-hydroxy-2-(hydroxymethyl)-2-methylpropanoate [Compound 20] | 52 ± 2.6 µM | 50.3 ± 1.98 µM | 
10 | (E)-5-(4-((3-Hydroxy-2-(hydroxymethyl)-2-methylpropanoyl)oxy)styryl)-1,3-phenylene diacetate [Compound 23] | 54.9 ± 2.59 µM | 114 ± 3.25 µM | 
